Experimental data gathered from unrelated publications.
Lines come from different studies, so protocols differ.
Target: Inhibitor of nuclear factor kappa-B kinase subunit epsilon (IKBKE, Homo sapiens, UniProt Q14164)
Sequence (Q14164 1-716, as in one of the studies): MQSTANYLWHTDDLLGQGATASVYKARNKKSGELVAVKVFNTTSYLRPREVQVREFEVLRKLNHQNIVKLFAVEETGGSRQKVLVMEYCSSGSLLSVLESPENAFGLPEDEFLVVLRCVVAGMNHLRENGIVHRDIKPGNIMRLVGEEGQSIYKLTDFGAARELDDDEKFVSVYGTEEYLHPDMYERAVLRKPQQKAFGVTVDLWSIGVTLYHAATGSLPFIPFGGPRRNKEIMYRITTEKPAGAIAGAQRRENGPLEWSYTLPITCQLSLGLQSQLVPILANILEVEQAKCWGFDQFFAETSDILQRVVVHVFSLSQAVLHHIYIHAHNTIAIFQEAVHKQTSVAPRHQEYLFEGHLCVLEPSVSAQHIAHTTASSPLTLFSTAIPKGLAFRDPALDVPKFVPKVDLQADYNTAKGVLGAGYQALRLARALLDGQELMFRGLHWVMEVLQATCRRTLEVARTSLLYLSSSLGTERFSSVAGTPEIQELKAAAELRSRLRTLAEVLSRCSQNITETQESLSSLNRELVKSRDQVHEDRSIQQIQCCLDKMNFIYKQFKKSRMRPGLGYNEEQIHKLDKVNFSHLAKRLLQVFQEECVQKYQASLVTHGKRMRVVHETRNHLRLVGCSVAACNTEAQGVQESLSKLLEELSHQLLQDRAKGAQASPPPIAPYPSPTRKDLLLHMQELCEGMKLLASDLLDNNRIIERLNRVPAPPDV

SMILES | assay | conditions | measurement | result
NS(=O)(=O)c1ccc(CNc2nc(Nc3cccc(NC(=O)N4CCCC4)c3)ncc2C2CC2)cc1 | enzyme activity, inhibitor, radiometric | 1 µM | remaining activity | 52%
C[C@@H]1CN(c2cc(-c3nn(C)c4ccc(OC5(C)CC5)cc34)ncn2)C[C@H](C)O1 | cell-free assay, competition with immobilised ligand | 1 µM | remaining binding | 65%
Cc1nn(CC(F)(F)F)cc1Nc1nccc(NCCCNC(=O)C2CCC2)n1 | enzyme activity, inhibitor, radiometric | 1 µM | remaining activity | 63%
COc1ccnn2ncc(-c3ccnc(N(C)C)n3)c12 | binding | 1 µM | remaining binding | 94%
Cc1nn(CC(F)(F)F)cc1Nc1ncc(Br)c(NCc2ccc(S(N)(=O)=O)cc2)n1 | enzyme activity, inhibitor, radiometric | 1 µM | remaining activity | 23%
CCOc1cc(-c2nncn2C)ccc1Nc1ncc2cc(C)nc(NCC(C)(C)C)c2n1 | enzyme activity, inhibitor, FRET | 1 µM | inhibition | < 15%
Cc1nn(CC(F)(F)F)cc1Nc1ncc(Br)c(NCCCNC(=O)C2CCC2)n1 | enzyme activity, inhibitor, radiometric | 1 µM | remaining activity | 1%
CCCS(=O)(=O)Nc1ccc(F)c(C(=O)c2c[nH]c3ncc(-c4ccc(Cl)cc4)cc23)c1F | enzyme activity, inhibitor | 1 µM | inhibition | < 10%
Cc1nn(CC(F)(F)F)cc1Nc1nccc(NCCc2cnc[nH]2)n1 | enzyme activity, inhibitor, radiometric | 1 µM | remaining activity | 83%
COc1cc(/C=C/C(=O)CC(=O)/C=C/c2ccc(O)c(OC)c2)ccc1O | enzyme activity, inhibitor | 1 µM | activity vs control | 72%
CC(=O)C1=C(C)N(c2cccc(C(F)(F)F)c2)C(=O)N[C@@H]1c1ccc(C#N)nc1 | cell-free assay, competition with immobilised ligand | 1 µM | remaining binding | 98.2%
COc1cc2ncnc(Nc3ccc(Oc4ccccc4)c(C)c3C)c2cc1OC | enzyme activity, inhibitor | 1 µM | inhibition | 1%
CCN(CC)CCNC(=O)c1c(C)[nH]c(/C=C2\C(=O)Nc3ccc(F)cc32)c1C | cell-free assay | 0.5 µM | remaining signal | 45.6%
Cc1noc([C@H]2C[C@@H](c3ccc(C(F)(F)F)cc3)CN(C(=O)N3CCS(=O)(=O)C3)C2)n1 | cell-free assay, competition with immobilised ligand | 1 µM | remaining binding | 100%
Cc1nn(CC(F)(F)F)cc1Nc1ncc(C2CC2)c(NCc2ccc(S(N)(=O)=O)cc2)n1 | enzyme activity, inhibitor, radiometric | 1 µM | remaining activity | 43%
O=C(N[C@H]1CCCCC/C=C\C2C[C@@]2(C(=O)O)NC(=O)[C@@H]2C[C@@H](Oc3ccncc3)CN2C1=O)OC1CCCC1 (stereo partly shown) | binding, competition with immobilised ligand | 1 µM | remaining binding | 100%
O=C1c2ccccc2-c2n[nH]c3cccc1c23 | enzyme activity, inhibitor | 0.5 µM | activity vs control | 88.9%
O=c1nc(-c2ccccn2)sc2ccccc12 | binding, competition with immobilised ligand | 1 µM | remaining binding | 100%
Nc1nc(Nc2ccc(S(N)(=O)=O)cc2)nn1C(=O)c1c(F)cccc1F | cell-free assay | 0.5 µM | remaining signal | 95.9%
Cc1c(NC(=O)c2cc(C(N)=O)nc3cc(F)ccc23)c(C(F)(F)F)nn1Cc1ccc(C#N)cc1 | cell-free assay, competition with immobilised ligand | 1 µM | remaining binding | 75%
COc1ccc(COc2ccc(Cc3cnc(N)nc3N)cc2OC)cc1 | cell-free assay | 0.5 µM | remaining signal | 96.7%
O=C(Nc1cccc(Nc2ncc(Br)c(NCCc3cnc[nH]3)n2)c1)N1CCCC1 | enzyme activity, inhibitor, radiometric | 1 µM | remaining activity | 44%
